For assay [1], the target named is Delta-type opioid receptor (Mus musculus, UniProt P32300). Kind of assay: Inhibitory activity against Opioid receptor delta 1 of mouse vas deferens (MVD). The assay is classed as tissue-based.
For assay [2], the target named is Mu-type opioid receptor (Cavia porcellus, UniProt P97266). The experiment in a line: Compound was evaluated for its inhibitory activity towards Opioid receptor mu 1 of guinea pig ileum (GPI). The assay is classed as tissue-based. In outline: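 Guinea pig ileum segment (2-3 cm) in 20 mL organ bath with 70 µM hexamethonium bromide and 0.125 µM mepyramine maleate, 95% O2/5% CO2, 36 °C. Transmural stimulation, 0.5 ms square pulses at 0.1 Hz, 1.5× maximal-twitch voltage (~30 V). Dose-response curves against reference agonists (dermorphin or morphine). IC50 as mean ± SE of four independent experiments.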

Assay [3] addresses Delta-type opioid receptor (Rattus norvegicus, UniProt P33533). Kind of assay: Displacement of [3H]DPDPE (0.63 nM) from Opioid receptor delta 1. Put shortly: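 Rat brain synaptosomal membranes, preincubated, incubated with [3H]DPDPE in 50 mM HEPES pH 7.5, 5 mM MgCl2, glycerol, protease inhibitors, 120 min at 22-23 °C. Nonspecific baseline from 2 µM unlabeled peptide. Filtered, washed with ice-cold buffer plus 0.01% BSA or lactalbumin. Duplicates, 6-14 concentrations over 1000-fold, or triplicates with 25-35 concentrations for one/two-site fits. Ki via Cheng-Prusoff.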
Background: In a radioligand displacement assay an active substance lowers the binding of a labelled ligand.

The target of assay [4] is Mu-type opioid receptor (Rattus norvegicus, UniProt P33535). Kind of assay: Displacement of [3H]DAGO (1.28 nM) from Opioid receptor mu 1. Put shortly:
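Rat brain synaptosomal membranes, preincubated, in 50 mM HEPES pH 7.5, 5 mM MgCl2, glycerol, protease inhibitors with [3H]DAGO for 120 min at 22-23 °C. Baseline set with 2 µM unlabeled peptide. Filtration, washes with ice-cold buffer containing 0.01% BSA or lactalbumin. Duplicates over 6-14 concentrations spanning 1000-fold, or triplicates with 25-35 concentrations fitted to one- or two-site models. Ki from IC50 by Cheng-Prusoff.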

Square brackets hold non-standard residues; d marks the D form. Peptide text beside a SMILES is read from it. Ac6c = NC1(C(=O)O)CCCCC1; Ac5c = NC1(C(=O)O)CCCC1; Ac3c = NC1(C(=O)O)CC1

Sequence of Delta-type opioid receptor (Mus musculus, UniProt P32300) (P32300 whole entry): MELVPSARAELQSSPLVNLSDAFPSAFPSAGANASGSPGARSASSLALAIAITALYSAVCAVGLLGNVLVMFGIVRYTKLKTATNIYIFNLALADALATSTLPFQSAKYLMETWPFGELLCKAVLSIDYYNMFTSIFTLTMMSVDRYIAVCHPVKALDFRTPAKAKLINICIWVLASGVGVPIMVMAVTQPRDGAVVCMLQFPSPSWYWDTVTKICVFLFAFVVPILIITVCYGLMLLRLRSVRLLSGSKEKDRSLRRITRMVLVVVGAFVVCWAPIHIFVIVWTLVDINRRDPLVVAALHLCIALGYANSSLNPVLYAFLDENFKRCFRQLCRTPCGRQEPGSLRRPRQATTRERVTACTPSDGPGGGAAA
Sequence of Mu-type opioid receptor (Rattus norvegicus, UniProt P33535) (P33535 whole entry): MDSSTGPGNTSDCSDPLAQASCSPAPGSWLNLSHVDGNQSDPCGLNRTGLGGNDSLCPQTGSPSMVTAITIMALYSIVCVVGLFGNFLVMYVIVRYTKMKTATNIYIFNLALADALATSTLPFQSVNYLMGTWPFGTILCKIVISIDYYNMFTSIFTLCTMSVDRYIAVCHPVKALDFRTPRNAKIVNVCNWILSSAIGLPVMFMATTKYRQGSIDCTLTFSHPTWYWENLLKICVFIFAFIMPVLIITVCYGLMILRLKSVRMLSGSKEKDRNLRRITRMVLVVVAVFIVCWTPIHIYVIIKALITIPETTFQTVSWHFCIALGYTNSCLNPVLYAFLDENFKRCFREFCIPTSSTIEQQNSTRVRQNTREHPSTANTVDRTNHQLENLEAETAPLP
Sequence of Mu-type opioid receptor (Cavia porcellus, UniProt P97266) (P97266 whole entry): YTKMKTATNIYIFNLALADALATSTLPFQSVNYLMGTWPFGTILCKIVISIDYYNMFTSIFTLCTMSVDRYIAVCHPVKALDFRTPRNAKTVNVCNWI
Sequence of Delta-type opioid receptor (Rattus norvegicus, UniProt P33533) (P33533 whole entry): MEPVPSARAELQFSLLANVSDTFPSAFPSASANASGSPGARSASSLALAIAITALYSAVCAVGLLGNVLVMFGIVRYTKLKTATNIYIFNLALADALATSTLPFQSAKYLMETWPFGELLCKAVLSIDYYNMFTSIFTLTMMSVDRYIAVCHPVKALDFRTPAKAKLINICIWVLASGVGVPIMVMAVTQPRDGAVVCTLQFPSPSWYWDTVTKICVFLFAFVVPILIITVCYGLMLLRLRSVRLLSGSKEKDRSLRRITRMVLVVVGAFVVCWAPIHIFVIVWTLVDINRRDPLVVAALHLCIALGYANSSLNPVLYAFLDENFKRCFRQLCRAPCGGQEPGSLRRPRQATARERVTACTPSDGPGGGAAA

What is called IC50 is the concentration that gives 50% inhibition. Lower therefore signals inhibition by little substance. The Ki is the equilibrium dissociation constant of an inhibitor or competing ligand from its target. Low readings indicate tighter binding, high ones weaker binding. In the case of `CC(C)[C@H](NC(=O)[C@@H](NC(=O)C1(NC(=O)[C@H](Cc2ccccc2)NC(=O)[C@H](C)NC(=O)[C@@H](N)Cc2ccc(O)cc2)CC1)C(C)C)C(=O)NCC(N)=O` (H-YAF[Ac3c]VVG-NH2), the 50% inhibitory concentration (IC50) in assay [1] came out at 0.43 nM; against Mu-type opioid receptor [2], 15 nM. The values for the inhibition constant (Ki) (in assay [3]; at Mu-type opioid receptor [4]) were 0.054 nM and 0.27 nM, respectively.

In the case of `CC(C)[C@H](NC(=O)[C@@H](NC(=O)C1(NC(=O)[C@H](Cc2ccccc2)NC(=O)[C@H](C)NC(=O)[C@@H](N)Cc2ccc(O)cc2)CCCC1)C(C)C)C(=O)NCC(N)=O` (H-YAF[Ac5c]VVG-NH2), the 50% inhibitory concentration (IC50) worked out at 0.19 nM in assay [1] and 140 nM against Mu-type opioid receptor [2]. In addition, the Ki in assay [3] was determined as 0.054 nM; at Mu-type opioid receptor [4], 0.58 nM.

For `CC(C)[C@H](NC(=O)[C@@H](NC(=O)C1(NC(=O)[C@H](Cc2ccccc2)NC(=O)[C@H](C)NC(=O)[C@@H](N)Cc2ccc(O)cc2)CCCCC1)C(C)C)C(=O)NCC(N)=O` (H-YAF[Ac6c]VVG-NH2), the half-maximal inhibitory concentration (IC50) was 0.52 nM in assay [1] and 558 nM against Mu-type opioid receptor [2]. The Ki in assay [3] was determined as 0.045 nM; at Mu-type opioid receptor [4], 2.45 nM.

With `CC(C)[C@H](NC(=O)[C@H](CC(=O)O)NC(=O)C1(NC(=O)[C@H](C)NC(=O)[C@@H](N)Cc2ccc(O)cc2)CC1)C(=O)N[C@H](C(=O)NCC(N)=O)C(C)C` (H-YA[Ac3c]DVVG-NH2), the results for the half-inhibitory concentration (IC50) (in assay [1]; at Mu-type opioid receptor [2]) were 458 nM and > 10000 nM, respectively. For the same molecule, the Ki worked out at 19 nM in assay [3] and 10200 nM at Mu-type opioid receptor [4].

On to `CC(C)[C@H](NC(=O)[C@H](CC(=O)O)NC(=O)C1(NC(=O)[C@H](C)NC(=O)[C@@H](N)Cc2ccc(O)cc2)CCCC1)C(=O)N[C@H](C(=O)NCC(N)=O)C(C)C` (H-YA[Ac5c]DVVG-NH2), for which the concentration for half-maximal inhibition (IC50) was 1640 nM in assay [1] and > 10000 nM on Mu-type opioid receptor [2]. Also, the Ki in assay [3] was found to be 15.4 nM; at Mu-type opioid receptor [4], 6820 nM.

For the molecule `CC(C)[C@H](NC(=O)[C@H](CC(=O)O)NC(=O)C1(NC(=O)[C@H](C)NC(=O)[C@@H](N)Cc2ccc(O)cc2)CCCCC1)C(=O)N[C@H](C(=O)NCC(N)=O)C(C)C` (H-YA[Ac6c]DVVG-NH2), the IC50 in assay [1] was 540 nM; against Mu-type opioid receptor [2], > 10000 nM. The results for the inhibition constant (Ki) (in assay [3]; on Mu-type opioid receptor [4]) were 3.28 nM and 5460 nM, respectively.

With `CC(C)[C@H](NC(=O)[C@H](CC(=O)O)NC(=O)C1(NC(=O)[C@@H](N)Cc2ccc(O)cc2)CCCCC1)C(=O)N[C@H](C(=O)NCC(N)=O)C(C)C` (H-Y[Ac6c]DVVG-NH2), the Ki was 5260 nM in assay [3] and 441000 nM on Mu-type opioid receptor [4].

For `CC(C)[C@H](NC(=O)[C@H](CC(=O)O)NC(=O)[C@H](Cc1ccccc1)NC(=O)C1(NC(=O)[C@@H](N)Cc2ccc(O)cc2)CCCCC1)C(=O)N[C@H](C(=O)NCC(N)=O)C(C)C` (H-Y[Ac6c]FDVVG-NH2), the Ki is 2.48 nM in assay [3] and 3110 nM on Mu-type opioid receptor [4].

As for `CC(C)[C@H](NC(=O)[C@H](CC(=O)O)NC(=O)C1(NC(=O)C2(NC(=O)[C@@H](N)Cc3ccc(O)cc3)CCCCC2)CCCCC1)C(=O)N[C@H](C(=O)NCC(N)=O)C(C)C` (H-Y[Ac6c][Ac6c]DVVG-NH2), the inhibition constant (Ki) in assay [3] was found to be 87.8 nM; at Mu-type opioid receptor [4] it was 14800 nM.

At Mu-type opioid receptor [2], `CC(C)[C@H](NC(=O)[C@H](CC(=O)O)NC(=O)[C@H](Cc1ccccc1)NC(=O)[C@@H](C)NC(=O)[C@@H](N)Cc1ccc(O)cc1)C(=O)N[C@H](C(=O)NCC(N)=O)C(C)C` [DELTORPHIN C] returned an IC50 of 337 nM. The Ki in assay [3] stood at 0.15 nM; at Mu-type opioid receptor [4] it was 147 nM.
